Screening data deposited in PubChem by several laboratories.
In the library only some 2.5% were active in any assay of this set; here they are far more common.
DNMT1 block: DNMT1 (human) enzyme inhibition | inhibition (reported as % activation of signal), % at 10 µM | DNMT1 molecular beacon, Hinp1I cleavage, fluorescence | hit rate 0.83% among 360,000 | P26358; in the data active = inhibition above about 50%
NS3 helicase inh: HCV NS3 helicase inhibition | NS3 helicase DNA unwinding, Cy5 molecular beacon fluorescence | hit rate 0.56% among 290,000 | AID 1800 | inhibition, % at 10.9 µM;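 active = inhibition above the mean of all tested compounds plus 3 SD, set per campaign, cut at about 35% in these data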;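 note: 0% = DMSO wells and 100% = thioflavine S control wells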
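System: HCV NS3 helicase fragment; control set: DMSO and thioflavine S; technique: Cy5 fluorescence at 0 and 60 min, beacon hairpin quenching; reagent: beacon DNA duplex substrate plus ATP; replicates: singlicate; schedule: 1 h reaction at 25 °C, ATP-initiated; medium: MOPS buffer pH 6.5 with MgCl2, DTT, Tween20, BSA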
SUMO1-SIM PPI: SUMO1-SIM interaction modulation. P63165. SUMO1 binding to a labelled peptide, TR-FRET, 1 h. inhibition, % at 20 µM. hit rate 0.33% among 360,000; in the data active = inhibition above about 37%
Target sequence (P63165 whole entry, looked up): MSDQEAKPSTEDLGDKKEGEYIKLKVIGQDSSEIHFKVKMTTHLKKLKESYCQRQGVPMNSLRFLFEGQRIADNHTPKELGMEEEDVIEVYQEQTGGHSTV
DSG3 Ab inh: blocks pemphigus antibody binding to human desmoglein-3; P32926; DSG3-coupled beads, scFv-anti-DSG3-GFP binding, flow cytometry; stronger effect = lower value; binding (percent of control), % at 10 µM; hit rate 0.48% among 310,000;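 active = binding more than 3 SD below its plate's average and above zero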
MBD2 DNA inh: inhibitors of human MBD2 binding to methylated oligonucleotide; hit rate 0.31% among 370,000; Q9UBB5; inhibition, % at 4.4 µM; TR-FRET; AID 686964; in the data active = inhibition above about 13%
Target sequence (Q9UBB5 whole entry, looked up): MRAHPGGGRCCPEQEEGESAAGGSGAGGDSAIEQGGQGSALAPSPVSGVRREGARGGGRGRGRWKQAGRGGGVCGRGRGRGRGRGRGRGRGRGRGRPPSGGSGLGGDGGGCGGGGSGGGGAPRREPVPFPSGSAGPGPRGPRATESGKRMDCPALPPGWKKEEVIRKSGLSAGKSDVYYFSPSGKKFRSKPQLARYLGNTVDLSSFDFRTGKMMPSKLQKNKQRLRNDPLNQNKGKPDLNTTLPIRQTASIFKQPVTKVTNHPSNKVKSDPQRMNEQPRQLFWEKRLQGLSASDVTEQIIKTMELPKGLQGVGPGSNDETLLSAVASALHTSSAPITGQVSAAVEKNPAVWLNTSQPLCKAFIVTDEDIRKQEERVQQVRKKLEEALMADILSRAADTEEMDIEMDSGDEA
UHRF1 binding: blocks human UHRF1 binding to methylated DNA. Q96T88. UHRF1 binding to methylated oligo, TR-FRET. inhibition, % at 4.4 µM. hit rate 0.75% among 370,000; in the data active = inhibition above about 21%;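 note: UHRF1 SRA domain binding a hemimethylated CpG hairpin DNA probe; 0% = median of test compound wells and 100% = reference inhibitor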
DNMT1 inh conf: DNMT1 inhibition confirmation, single concentration | shares compounds with DNMT1 block | DNMT1 molecular beacon HinP1I cleavage, fluorescence | inhibition, % at 10 µM | hit rate 8% among 2,300 | AID 602385;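 active = average inhibition of at least 30% in the single-concentration confirmation test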
Beacon interf: beacon fluorescence artifact counter-screen. shares compounds with DNMT1 block. DNMT1 molecular beacon spectral interference counterscreen, fluorescence 485/520. activation (fluorescence interference), % at 10 µM. hit rate 1% among 2,300. AID 602387;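 active = activation of at least 30% at 10 µM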;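 note: DNMT1 catalytic domain with a HinP1I cleavage step and a FAM/dabcyl DNA beacon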
Numbers without * were called inactive; ? = inconclusive; . = not tested or not shown.

SMILES	DNMT1 block	NS3 helicase inh	SUMO1-SIM PPI	DSG3 Ab inh	MBD2 DNA inh	UHRF1 binding	DNMT1 inh conf	Beacon interf
COc1ccc(-c2cc3ccccc3oc2=O)cc1NC(=O)c1ccc(Br)o1	85*	-4	9	105	5	-2	2	-5
CSc1nc(Sc2cccc(Cl)c2)c2ccccc2n1	87*	-2	2	101	-6	2	7	4
CCc1ccc(-c2cc(C(F)(F)F)n3nc(C(=O)Nc4cnn(Cc5ccc(C)cc5)c4)cc3n2)s1	56*	9	-5	87	.	.	0	-7
CCN1CCC(NC(=O)Nc2ccc(F)cc2F)CC1	-1	4	-2	107	2	0	.	.
COc1ccc2c(c1)N(C)/C(=C1/SC(=NCc3ccccc3)N(c3ccccc3)C1=O)S2	53*	5	-17	89	-3	2	3	0
CC(C=NNC(=O)C(=O)NN=CC(C)=Cc1ccccc1)=Cc1ccccc1	63*	.	-4	96	.	.	2	4
O=C(CCN1C(=O)/C(=C\c2ccco2)SC1=S)Nc1ccc(C(=O)O)c(O)c1	91*	26	66*	105	9	62*	16	0
CCC1=NN2C(=N)/C(=C\c3ccc(OCc4cc(=O)n5nc(CC)sc5n4)c(OC)c3)C(=O)N=C2S1	87*	12	44*	62*	13	6	15	0
Cc1c(C)c2c(OCC(=O)Nc3cccnc3)cc3c(c2oc1=O)CCC(C)(C)O3	55*	-22	14	102	-4	-3	1	2
Cc1ccc(S(=O)(=O)CCC(=O)Oc2ccc3c(C)cc(=O)oc3c2)cc1	-2	.	1	101	5	1	.	.
COc1ccc(NC2CCCN(C(=O)CCc3scnc3C)C2)cc1 (stereo not drawn)	2	6	-1	?	1	-2	.	.
O=C(N/N=C/c1ccc([N+](=O)[O-])o1)c1cn2ccc3ccccc3c2n1	55*	3	29	.	-4	-3	3	-2
CS(=O)(=O)N(CC(=O)N1CCC(C(N)=O)CC1)c1ccc(Cl)c(C(F)(F)F)c1	2	3	0	102	3	-1	.	.
O=C(c1ccccc1[N+](=O)[O-])n1cnc2ccccc21	2	-17	-17	87	-4	8	.	.
O=C(NCCC(=O)N1CCCC(C(F)(F)F)C1)c1ccccc1Cl (stereo not drawn)	-2	0	-41	107	-1	-1	.	.
O=C1C2CCCN2C(=S)N1C1CCCCC1 (stereo not drawn)	1	9	6	100	5	1	.	.
O=S1(=O)CC(N2CCSCC2)CN1Cc1cn(Cc2ccc(C(F)(F)F)cc2)nn1 (stereo not drawn)	.	.	-3	.	-3	6	.	.
COC(=O)c1cc2occc2n1Cc1nc(-c2ccccc2Cl)oc1C	86*	-1	2	97	1	0	1	2
Cc1cc(Cl)ccc1N(CC(=O)N=Nc1c(O)[nH]c2ccccc12)S(C)(=O)=O	-11	-6	-18	101	0	-3	.	.
O=C(CN1C(=O)/C(=C\c2ccc(F)cc2)Oc2ccccc21)NCc1ccco1	52*	6	-1	115	1	-4	2	4
CC(C)c1ccc(NC(=O)C2CCCN2S(=O)(=O)c2ccccc2F)cc1 (stereo not drawn)	-1	.	2	102	-6	0	.	.
Cc1nn(Cc2ccc(Cl)c(Cl)c2)c(C)c1NC(=O)c1cc(-c2ccc3c(c2)OCO3)on1	76*	-5	0	102	0	1	3	-2
Cc1ccc(-c2cc(-c3ccccc3O)nc(N/N=C/c3cccnc3)n2)cc1	52*	-3	4	96	-5	-2	-1	-4
CC(C)=CCC1=C(OCC(=O)O)C(=O)c2ccccc2C1=O	71*	5	27	90	-3	12	-4	1
COc1ccc2[nH]c(=O)c(COC(=O)c3ccco3)cc2c1	-1	-5	-3	103	1	0	.	.
SMILES	DNMT1 block	NS3 helicase inh	SUMO1-SIM PPI	DSG3 Ab inh	MBD2 DNA inh	UHRF1 binding	DNMT1 inh conf	Beacon interf
Cn1c(SCCN2CCCC2)nnc1C1CCN(S(=O)(=O)c2ccc(F)cc2)CC1	0	4	-3	121	7	12	.	.
Cc1ccc(C)c(S(=O)(=O)Nc2ccc3oc(C)c(C(=O)O)c3c2)c1	83*	9	51*	85*	2	24*	16	-1
CCOc1ccccc1N1CCN(c2nc3ccccc3nc2C(C#N)C(=O)OC)CC1 (stereo not drawn)	-26	-1	-6	96	1	-3	.	.
CCn1cc(Br)c(C(=O)Nc2sc3c(c2C(N)=O)CCCC3)n1	68*	8	4	.	.	.	2	-3
O=C(CSc1nnc(SCc2ccccc2)s1)N/N=C/C=C/c1ccco1	98*	24	13	99	7	4	13	1
CCCCn1c(N)c(N(CCC(C)C)C(=O)CSc2nnc3ccccn23)c(=O)[nH]c1=O	-1	11	-2	106	1	0	.	.
CCN(CC)c1nc(N)c2c(N)nc(OC)cc2c1C#N	81*	.	52*	104	-12	-18	2	2
C[C@H](CO)N1C[C@H](C)[C@H](CN(C)S(=O)(=O)c2ccc(-n3cccn3)cc2)OCc2cnnn2CCCC1=O	3	.	0	.	-6	2	.	.
Nc1c(N(CCC2=CCCCC2)C(=O)COc2ccc([N+](=O)[O-])cc2)c(=O)[nH]c(=O)n1Cc1ccccc1	58*	.	-2	108	0	-1	0	4
COCc1cc(C)n(CC(=O)N/N=C/c2ccc(-c3ccc(Cl)c(C(=O)O)c3)o2)c(=O)c1C#N	58*	7	15	83	3	11	5	-2
O=C(COC(=O)C1=Cc2ccccc2OC1)NC1CCCC1	4	0	-9	103	-2	-3	.	.
CSCCC(NC(=O)COc1ccccc1)C(=O)N(C)Cc1c(F)cccc1Cl (stereo not drawn)	83*	.	0	104	6	9	3	4
O=S(=O)(Nc1ccc(-c2ccc3nncn3n2)cc1)c1ccccc1F	-1	.	-2	105	-4	-1	.	.
CCSc1c([N+](=O)[O-])c(=O)n(-c2ccccc2)c2ccccc12	4	.	-16	94	-3	1	.	.
COC(=O)CC1COc2ccccc2N1C(=O)c1cccc(Cl)c1 (stereo not drawn)	0	10	-1	99	7	7	.	.
O=C(CCC(=O)c1cccs1)OCC(=O)c1ccccc1F	0	.	0	102	-2	0	.	.
